Results reported in ChEMBL document CHEMBL6177935, “Design and synthesis of novel multi-target tetrabromophthalimides as CBS and Topo-II inhibitors and DNA intercalators” (RSC Med Chem, 2024).
≈ marks a conversion by molar mass, not a printed value. Calls of active or inactive are those of the source. No cut-off for these calls is given here.

Experiments:
HeLa [1] = experiment: Growth inhibition of human HeLa cells at 100 ug/ml measured after 48 hrs by SRB assay relative to control; assay type: functional; details: dose 100.0 µg/ml, pooled result: one value given for 15 cell lines, strains, targets or settings
Outline: (§1)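 SRB screen on fifteen human cancer lines. Cells seeded at 3×10^3 per well and left 24 h to attach. A single concentration of 100 µg/mL was tested in triplicate wells for 48 h, with 1% v/v DMSO as vehicle control. Cells fixed in 20% TCA, stained with 0.4% SRB and read at 570 nm. Survival fraction = OD treated/OD control.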

NCI-H1299 = experiment: Growth inhibition of human NCI-H1299 cells at 100 ug/ml measured after 48 hrs by SRB assay relative to control; assay type: functional; details: dose 100.0 µg/ml, pooled result: one value given for 15 cell lines, strains, targets or settings; outline: as §1
HEp-2 = experiment: Growth inhibition of human HEp-2 cells at 100 ug/ml measured after 48 hrs by SRB assay relative to control; assay type: functional; details: dose 100.0 µg/ml, pooled result: one value given for 15 cell lines, strains, targets or settings; outline: as §1
A549 = experiment: Growth inhibition of human A549 cells at 100 ug/ml measured after 48 hrs by SRB assay relative to control; assay type: functional; details: dose 100.0 µg/ml, pooled result: one value given for 15 cell lines, strains, targets or settings; outline: as §1
MDA-MB-468 [2] = experiment: Cell cycle analysis in human MDA-MB-468 cells assessed as accumulation of cells at G2-M phase at 3.1 uM measured after 48 hrs by propidium iodide staining based flow cytometry (reference value: 0.27%); assay type: functional
Outline: (§2)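 MDA-MB-468 cells, 2 x 10^5 per well in medium with 10% FBS, grown 24 h at 37 °C, 5% CO₂. Then exposed to 3.1 μM in 1% v/v DMSO for 48 h, washed in cold PBS and fixed in ice-cold 70% ethanol. Stained with PI for 15 min at 37 °C and read by flow cytometry.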

MDA-MB-468 [3] = experiment: Induction of apoptosis in human MDA-MB-468 cells assessed as upregulation of p53 expression measured after 1 hr by ELISA relative to control; assay type: functional
Outline: (§3)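 Sandwich ELISA with wells precoated with capture antibody. Samples and standards (7-point curve) incubated 1 h at 37 °C, then biotin detection antibody 1 h at 37 °C, then avidin-HRP 30 min at 37 °C, with washes between steps. TMB added for 10-20 min at 37 °C in the dark, stopped with sulphuric acid and read at 450 nm. Duplicate readings averaged and zero standard subtracted.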

FaDu [4] = experiment: Growth inhibition of human FaDu cells measured after 48 hrs by SRB assay; assay type: functional, cell-based
Outline: (§4)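 SRB assay. Cells seeded at 3×10^3 per well and attached 24 h, then exposed for 48 h to 12.5, 25, 50 and 62.5 µg/mL in triplicate wells, with 1% v/v DMSO vehicle. Cells fixed in 20% TCA, stained with 0.4% SRB and read at 570 nm. Survival fraction = OD treated/OD control, and IC50 taken from a sigmoidal dose-response fit.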

Caco-2 = experiment: Growth inhibition of human Caco-2 cells at 100 ug/ml measured after 48 hrs by SRB assay relative to control; assay type: functional; details: dose 100.0 µg/ml, pooled result: one value given for 15 cell lines, strains, targets or settings; outline: as §1
A-375 = experiment: Growth inhibition of human A-375 cells at 100 ug/ml measured after 48 hrs by SRB assay relative to control; assay type: functional; details: dose 100.0 µg/ml, pooled result: one value given for 15 cell lines, strains, targets or settings; outline: as §1
A-431 [5] = experiment: Growth inhibition of human A-431 cells measured after 48 hrs by SRB assay; assay type: functional, cell-based; outline: as §4
MDA-MB-468 [6] = experiment: Induction of apoptosis in human MDA-MB-468 cells assessed as upregulation of caspase-9 expression measured after 1 hr by ELISA relative to control; assay type: functional; outline: as §3
FaDu [7] = experiment: Growth inhibition of human FaDu cells at 100 ug/ml measured after 48 hrs by SRB assay relative to control; assay type: functional; details: dose 100.0 µg/ml, pooled result: one value given for 15 cell lines, strains, targets or settings; outline: as §1
HNO 97 cell line = experiment: Growth inhibition of human HNO 97 cells at 100 ug/ml measured after 48 hrs by SRB assay relative to control; assay type: functional; details: dose 100.0 µg/ml, pooled result: one value given for 15 cell lines, strains, targets or settings; outline: as §1
HCT-116 = experiment: Growth inhibition of human HCT-116 cells at 100 ug/ml measured after 48 hrs by SRB assay relative to control; assay type: functional; details: dose 100.0 µg/ml, pooled result: one value given for 15 cell lines, strains, targets or settings; outline: as §1
MDA-MB-468 [8] = experiment: Induction of apoptosis in human MDA-MB-468 cells assessed as upregulation of caspase-7 expression measured after 1 hr by ELISA relative to control; assay type: functional; outline: as §3
MCF7 = experiment: Growth inhibition of human MCF7 cells at 100 ug/ml measured after 48 hrs by SRB assay relative to control; assay type: functional; details: dose 100.0 µg/ml, pooled result: one value given for 15 cell lines, strains, targets or settings; outline: as §1
DNA topoisomerase 2-beta [9] = target: T1, DNA topoisomerase 2-beta (Homo sapiens, UniProt Q02880); experiment: Inhibition of human topoisomerase IIB by sandwich ELISA
T1 sequence (Q02880 whole entry): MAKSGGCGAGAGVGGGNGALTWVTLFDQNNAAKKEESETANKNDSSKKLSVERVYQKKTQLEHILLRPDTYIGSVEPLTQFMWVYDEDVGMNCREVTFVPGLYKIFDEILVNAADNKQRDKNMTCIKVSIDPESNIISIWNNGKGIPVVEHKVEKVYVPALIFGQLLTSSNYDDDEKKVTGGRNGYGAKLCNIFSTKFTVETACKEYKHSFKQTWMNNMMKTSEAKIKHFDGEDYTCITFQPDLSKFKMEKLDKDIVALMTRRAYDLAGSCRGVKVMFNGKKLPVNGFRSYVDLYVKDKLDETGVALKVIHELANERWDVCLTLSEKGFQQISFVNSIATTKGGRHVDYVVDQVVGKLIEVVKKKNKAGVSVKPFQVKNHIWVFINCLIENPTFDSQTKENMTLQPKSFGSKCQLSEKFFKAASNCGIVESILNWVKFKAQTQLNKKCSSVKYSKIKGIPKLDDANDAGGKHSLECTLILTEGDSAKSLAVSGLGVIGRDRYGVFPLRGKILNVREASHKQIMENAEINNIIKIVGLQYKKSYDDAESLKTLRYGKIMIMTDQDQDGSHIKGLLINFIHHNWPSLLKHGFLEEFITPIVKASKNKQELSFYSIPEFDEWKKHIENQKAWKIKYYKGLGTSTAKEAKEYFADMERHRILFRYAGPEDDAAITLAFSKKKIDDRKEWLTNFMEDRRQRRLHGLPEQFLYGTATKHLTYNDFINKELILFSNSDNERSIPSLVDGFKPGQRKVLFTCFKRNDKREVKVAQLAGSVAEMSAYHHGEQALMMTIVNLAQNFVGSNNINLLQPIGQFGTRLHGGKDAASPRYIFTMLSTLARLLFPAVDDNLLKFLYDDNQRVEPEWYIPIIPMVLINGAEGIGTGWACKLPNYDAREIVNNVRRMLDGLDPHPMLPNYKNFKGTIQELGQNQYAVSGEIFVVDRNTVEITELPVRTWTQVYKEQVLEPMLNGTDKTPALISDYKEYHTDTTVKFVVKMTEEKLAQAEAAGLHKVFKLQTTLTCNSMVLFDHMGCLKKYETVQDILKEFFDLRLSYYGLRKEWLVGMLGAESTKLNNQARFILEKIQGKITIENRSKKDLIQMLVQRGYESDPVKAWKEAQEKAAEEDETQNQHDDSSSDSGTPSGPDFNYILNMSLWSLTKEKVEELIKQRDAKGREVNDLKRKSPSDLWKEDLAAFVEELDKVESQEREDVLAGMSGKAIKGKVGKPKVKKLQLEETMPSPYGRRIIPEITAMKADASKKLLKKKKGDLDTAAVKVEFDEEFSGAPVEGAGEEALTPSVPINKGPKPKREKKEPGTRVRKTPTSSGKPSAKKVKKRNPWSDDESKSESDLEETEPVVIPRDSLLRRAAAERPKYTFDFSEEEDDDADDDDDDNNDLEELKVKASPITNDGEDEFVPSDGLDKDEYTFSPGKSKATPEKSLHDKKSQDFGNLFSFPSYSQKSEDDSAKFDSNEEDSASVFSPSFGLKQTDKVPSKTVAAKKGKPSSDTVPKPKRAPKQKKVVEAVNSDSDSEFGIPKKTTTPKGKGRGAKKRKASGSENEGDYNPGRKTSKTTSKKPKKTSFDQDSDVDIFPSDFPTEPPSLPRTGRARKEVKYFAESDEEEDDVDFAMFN

Tubulin = experiment: Inhibition of [3H]-colchicine binding to biotinylated-tubulin (unknown origin) measured after 45 mins by scintillation counting analysis; assay type: protein-complex assay, Homo sapiens
Outline: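 Scintillation proximity assay run at 37 °C. Incubated 45 min at 37 °C, then the plate was read and percent inhibition calculated from raw counts.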

MDA-MB-468 [10] = experiment: Induction of apoptosis in human MDA-MB-468 cells assessed as upregulation of caspase-3 expression measured after 1 hr by ELISA relative to control; assay type: functional; outline: as §3
MDA-MB-468 [11] = experiment: Induction of apoptosis in human MDA-MB-468 cells assessed as upregulation of Bax expression measured after 1 hr by ELISA relative to control; assay type: functional; outline: as §3
MDA-MB-468 [12] = experiment: Growth inhibition of human MDA-MB-468 cells measured after 48 hrs by SRB assay; assay type: functional, cell-based; details: MDA-MB-468, 48 h; outline: as §4
MDA-MB-468 [13] = experiment: Induction of apoptosis in human MDA-MB-468 cells assessed as down regulation of MMP2 expression measured after 1 hr by ELISA relative to control; assay type: functional; outline: as §3
HeLa [14] = experiment: Growth inhibition of human HeLa cells measured after 48 hrs by SRB assay; assay type: functional, cell-based; outline: as §4
HepG2 = experiment: Growth inhibition of human HepG2 cells at 100 ug/ml measured after 48 hrs by SRB assay relative to control; assay type: functional; details: dose 100.0 µg/ml, pooled result: one value given for 15 cell lines, strains, targets or settings; outline: as §1
PC-3 [15] = experiment: Growth inhibition of human PC-3 cells at 100 ug/ml measured after 48 hrs by SRB assay relative to control; assay type: functional; details: dose 100.0 µg/ml, pooled result: one value given for 15 cell lines, strains, targets or settings; outline: as §1
DNA topoisomerase 2-beta [16] = target: T1, DNA topoisomerase 2-beta; experiment: Inhibition of human topoisomerase IIB-mediated DNA fragmentation
PC-3 [17] = experiment: Growth inhibition of human PC-3 cells measured after 48 hrs by SRB assay; assay type: functional, cell-based; outline: as §4
MDA-MB-468 [18] = experiment: Cell cycle analysis in human MDA-MB-468 cells assessed as accumulation of cells at S phase at 3.1 uM measured after 48 hrs by propidium iodide staining based flow cytometry (reference value: 15.3%); assay type: functional; outline: as §2
MDA-MB-468 [19] = experiment: Induction of apoptosis in human MDA-MB-468 cells assessed as down regulation of BCL-2 expression measured after 1 hr by ELISA relative to control; assay type: functional; outline: as §3
HN = experiment: Growth inhibition of human HN cells at 100 ug/ml measured after 48 hrs by SRB assay relative to control; assay type: functional; details: dose 100.0 µg/ml, pooled result: one value given for 15 cell lines, strains, targets or settings; outline: as §1
A-431 [20] = experiment: Growth inhibition of human A-431 cells at 100 ug/ml measured after 48 hrs by SRB assay relative to control; assay type: functional; details: dose 100.0 µg/ml, pooled result: one value given for 15 cell lines, strains, targets or settings; outline: as §1
MDA-MB-468 [21] = experiment: Growth inhibition of human MDA-MB-468 cells at 100 ug/ml measured after 48 hrs by SRB assay relative to control; assay type: functional; details: dose 100.0 µg/ml, pooled result: one value given for 15 cell lines, strains, targets or settings; outline: as §1
MDA-MB-468 [22] = experiment: Induction of apoptosis in human MDA-MB-468 cells assessed as down regulation of MMP9 expression measured after 1 hr by ELISA relative to control; assay type: functional; outline: as §3
MDA-MB-468 [23] = experiment: Induction of apoptosis in human MDA-MB-468 cells assessed as upregulation of caspase-8 expression measured after 1 hr by ELISA relative to control; assay type: functional; outline: as §3
MDA-MB-468 [24] = experiment: Cell cycle analysis in human MDA-MB-468 cells assessed as accumulation of cells at G0-G1 phase at 3.1 uM measured after 48 hrs by propidium iodide staining based flow cytometry (reference value: 84.43%); assay type: functional; outline: as §2

With `Cc1nnc(S)n(N2C(=O)c3c(Br)c(Br)c(Br)c(Br)c3C2=O)c1=O` the “growth inhibition (GI)” value (HeLa [1]) was “Active”, the “growth inhibition (GI)” value (NCI-H1299) was “Active” and the “growth inhibition (GI)” value (HEp-2) was “Active”. For the same molecule, the “growth inhibition (GI)” value (A549) was “Active”, the Activity (MDA-MB-468 [2]) was 2.29% and the “fold change (FC)” value (MDA-MB-468 [3]) was 3.61. The “growth inhibition (GI)” value (FaDu [4]) was “Active”, the “growth inhibition (GI)” value (Caco-2) was “Active” and the “growth inhibition (GI)” value (A-375) was “Active”. For the same molecule, the “growth inhibition (GI)” value (A-431 [5]) was “Active”, the “fold change (FC)” value (MDA-MB-468 [6]) was 3.72 and the “growth inhibition (GI)” value (FaDu [7]) was “Active”. For the same molecule, the “growth inhibition (GI)” value (HNO 97 cell line) was “Active”, the “growth inhibition (GI)” value (HCT-116) was “Active” and the “fold change (FC)” value (MDA-MB-468 [8]) was 2.44. The “growth inhibition (GI)” value (MCF7) was “Active”, the IC50 (DNA topoisomerase 2-beta [9]) was 26.1 µM and the IC50 (Tubulin) was 3.18 µM. The “fold change (FC)” value (MDA-MB-468 [10]) was 3.42, the “fold change (FC)” value (MDA-MB-468 [11]) was 2.44 and the IC50 (MDA-MB-468 [12]) was 6.7 µg/mL (≈ 11.1 µM). The “fold change (FC)” value (MDA-MB-468 [13]) was 1.9, the “growth inhibition (GI)” value (HeLa [14]) was “Active” and the “growth inhibition (GI)” value (HepG2) was “Active”. For the same molecule, the “growth inhibition (GI)” value (PC-3 [15]) was “Active”, the inhibition (DNA topoisomerase 2-beta [16]) was “Active” and the “growth inhibition (GI)” value (PC-3 [17]) was “Active”. The Activity (MDA-MB-468 [18]) was 9.04%, the “fold change (FC)” value (MDA-MB-468 [19]) was 1.81 and the “growth inhibition (GI)” value (HN) was “Active”. The “growth inhibition (GI)” value (A-431 [20]) was “Active”, the “growth inhibition (GI)” value (MDA-MB-468 [21]) was “Active” and the “fold change (FC)” value (MDA-MB-468 [22]) was 2.29. The “fold change (FC)” value (MDA-MB-468 [23]) was 2.33 and the Activity (MDA-MB-468 [24]) was 88.67%.
